This passage reports MIC, Ratio and Activity results from ChEMBL document CHEMBL5247680, “Design, Synthesis, and Biological Activity of Thioguanine-Modified Pleuromutilin Derivatives” (ACS Med Chem Lett, 2023).

Values after ≈ are worked out from the molar mass of the structure shown. Active and inactive are the calls of the source. The calls are words filed in the database; no cut-off is given here.

In experiment [1] the test system is Staphylococcus epidermidis. Description: Antibacterial activity against Methicillin-sensitive Staphylococcus epidermidis ATCC 12228 assessed as bacterial growth inhibition incubated for 20 to 24 hrs by microbroth serial dilution assay. It is filed as functional. Particulars: time 20-24 hrs.
Experiment [2] relates to Staphylococcus aureus. Description: Selectivity ratio of MBC for antibacterial activity against Methicillin-resistant Staphylococcus aureus ATCC 33591 to MIC for antibacterial activity against Methicillin-resistant Staphylococcus aureus ATCC 33591. The format is functional.
The subject of experiment [3] is Staphylococcus aureus. Description: Antibacterial activity against Methicillin-resistant Staphylococcus aureus ATCC 33591 assessed as bacterial growth inhibition incubated for 20 to 24 hrs by microbroth serial dilution assay. It is filed as functional. Particulars: time 20-24 hrs.
For experiment [4], the system named is Staphylococcus aureus. Description: Antibacterial activity against Methicillin-resistant Staphylococcus aureus ATCC 43300 assessed as bacterial growth inhibition incubated for 20 to 24 hrs by microbroth serial dilution assay. The format is functional. The conditions noted are these: time 20-24 hrs.
Experiment [5] relates to Staphylococcus epidermidis. Description: Selectivity ratio of MBC for antibacterial activity against Methicillin-sensitive Staphylococcus epidermidis […] to MIC for antibacterial activity against Methicillin-sensitive Staphylococcus epidermidis […]. The format is functional.
In experiment [6] the test system is Staphylococcus aureus. Description: Selectivity ratio of MBC for antibacterial activity against Staphylococcus aureus to MIC for antibacterial activity against Staphylococcus aureus. It is filed as functional.
The subject of experiment [7] is Staphylococcus aureus. Description: Selectivity ratio of MBC for antibacterial activity against Methicillin-sensitive Staphylococcus aureus ATCC 29213 to MIC for antibacterial activity against Methicillin-sensitive Staphylococcus aureus ATCC 29213.
For experiment [8], the system named is Staphylococcus epidermidis. Description: Antibacterial activity against Methicillin-resistant Staphylococcus epidermidis ATCC 51625 assessed as bacterial growth inhibition incubated for 20 to 24 hrs by microbroth serial dilution assay. The conditions noted are these: time 20-24 hrs. It is filed as functional.
Experiment [9] deals with Staphylococcus aureus. Description: Antibacterial activity against Staphylococcus aureus ATCC 25923 assessed as bacterial growth inhibition incubated for 20 to 24 hrs by microbroth serial dilution assay. It is filed as functional. Particulars: time 20-24 hrs.
The test system of experiment [10] is Staphylococcus epidermidis. Description: Selectivity ratio of MBC for antibacterial activity against Methicillin-resistant Staphylococcus epidermidis ATCC 51625 to MIC for antibacterial activity against Methicillin-resistant Staphylococcus epidermidis ATCC 51625. The format is functional.
Experiment [11] has as its system Staphylococcus aureus. Description: Antibacterial activity against Methicillin-sensitive Staphylococcus aureus ATCC 29213 assessed as bacterial growth inhibition incubated for 20 to 24 hrs by microbroth serial dilution assay.
The test system of experiment [12] is Staphylococcus aureus. Description: Selectivity ratio of MBC for antibacterial activity against Methicillin-resistant Staphylococcus aureus ATCC 43300 to MIC for antibacterial activity against Methicillin-resistant Staphylococcus aureus ATCC 43300. It is filed as functional.
The subject of experiment [13] is Staphylococcus aureus. Description: In vivo Antibacterial activity against Methicillin-resistant Staphylococcus aureus in ICR mouse thigh infection model assessed as reduction in bacterial load at 40 mg/kg, IP by […]. The format is functional.
For experiment [14], the system named is Staphylococcus aureus. Description: Antibacterial activity against Methicillin-resistant Staphylococcus aureus ATCC 33591 assessed as bacterial colony inhibition at 1 to 2 times MIC measured upto 24 hrs by time kill assay. The format is functional, organism-based. Put shortly:
(§1)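 MRSA ATCC 33591 time-kill curves at 1×, 2× and 4× MIC, with a tiamulin positive control and an untreated growth control. Viable counts were taken as CFU·mL⁻¹ at time points through incubation, including 2, 8 and 12 h.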

The subject of experiment [15] is Staphylococcus aureus. Description: Antibacterial activity against Methicillin-resistant Staphylococcus aureus ATCC 33591 assessed as bacterial growth inhibition at 1 to 2 times MIC measured upto 24 hrs by time kill assay. It is filed as functional, organism-based. Put shortly: as §1
The subject of experiment [16] is Staphylococcus aureus. Description: Antibacterial activity against Methicillin-resistant Staphylococcus aureus ATCC 33591 assessed as bacterial bactericidal effect at 1 to 2 times MIC measured upto 24 hrs by time kill assay. The format is functional, organism-based. In outline:
as §1

Regarding `C=C[C@]1(C)C[C@@H](OC(=O)CSc2nc(NC(=O)CN3CCCC3)nc3[nH]cnc23)[C@@]2(C)C3C(=O)CC[C@@]3(CC[C@H]2C)[C@@H](C)[C@@H]1O` (stereo not given in full), the MIC in [1] was 2 µg/mL (≈ 3.13 µM); with Staphylococcus aureus [3], 2 µg/mL (≈ 3.13 µM); in the experiment on Staphylococcus aureus [4] it was 1 µg/mL (≈ 1.57 µM); in [8], 1 µg/mL (≈ 1.57 µM); in the experiment on Staphylococcus aureus [9], 2 µg/mL (≈ 3.13 µM); in the experiment on Staphylococcus aureus [11], 2 µg/mL (≈ 3.13 µM). The Ratio with Staphylococcus aureus [2] is reported as 4; in [5] it was greater than 4; with Staphylococcus aureus [6] it was greater than 4; in the experiment on Staphylococcus aureus [7], 4; in [10] it was 4.

As to `C=C[C@]1(C)C[C@@H](OC(=O)CSC(C)(C)CNC(=O)[C@H](N)C(C)C)[C@]2(C)[C@H](C)CC[C@]3(CCC(=O)[C@H]32)[C@@H](C)[C@@H]1O` [VALNEMULIN], the MIC amounted to 2 µg/mL (≈ 3.54 µM) in experiment [1]; 0.25 µg/mL (≈ 0.443 µM) in the experiment on Staphylococcus aureus [3]; 0.125 µg/mL (≈ 0.221 µM) with Staphylococcus aureus [4]; 0.125 µg/mL (≈ 0.221 µM) in [8]; 0.25 µg/mL (≈ 0.443 µM) with Staphylococcus aureus [9]; 0.125 µg/mL (≈ 0.221 µM) in the experiment with Staphylococcus aureus [11]. The Ratio in experiment [5] was greater than 4; with Staphylococcus aureus [6], 1; in the experiment with Staphylococcus aureus [7], greater than 4; in the experiment on Staphylococcus aureus [12] it was 4.

In the case of `C=C[C@]1(C)C[C@@H](OC(=O)CSc2nc(N)nc3c2ncn3C(=O)OCC)[C@@]2(C)C3C(=O)CC[C@@]3(CC[C@H]2C)[C@@H](C)[C@@H]1O` (stereo not given in full), the MIC is less than 0.0078 µg/mL in [1]; 0.25 µg/mL (≈ 0.417 µM) in the experiment with Staphylococcus aureus [3]; 0.125 µg/mL (≈ 0.208 µM) in the experiment on Staphylococcus aureus [4]; 0.25 µg/mL (≈ 0.417 µM) in [8]; 0.25 µg/mL (≈ 0.417 µM) in the experiment on Staphylococcus aureus [9]; 0.125 µg/mL (≈ 0.208 µM) in the experiment with Staphylococcus aureus [11]. Further, the Ratio in experiment [5] was greater than 4; in the experiment on Staphylococcus aureus [6] it was 4; in the experiment on Staphylococcus aureus [7] it was greater than 4; in the experiment with Staphylococcus aureus [12], greater than 4.

For the molecule `C=C[C@]1(C)C[C@@H](OC(=O)CSc2nc(NC(=O)CN3CCOCC3)nc3[nH]cnc23)[C@@]2(C)C3C(=O)CC[C@@]3(CC[C@H]2C)[C@@H](C)[C@@H]1O` (stereo not given in full), the MIC in [1] worked out at 0.0156 µg/mL (≈ 0.0238 µM); with Staphylococcus aureus [3], 1 µg/mL (≈ 1.53 µM); with Staphylococcus aureus [4] it was 1 µg/mL (≈ 1.53 µM); in experiment [8], 0.125 µg/mL (≈ 0.191 µM); with Staphylococcus aureus [9], 0.5 µg/mL (≈ 0.764 µM); with Staphylococcus aureus [11], 1 µg/mL (≈ 1.53 µM). Moreover, the Ratio (with Staphylococcus aureus [2]; in experiment [5]; with Staphylococcus aureus [7]; in the experiment with Staphylococcus aureus [12]) was greater than 4 throughout.

For `C=C[C@]1(C)C[C@@H](OC(=O)CSc2nc(N)nc3[nH]cnc23)[C@@]2(C)C3C(=O)CC[C@@]3(CC[C@H]2C)[C@@H](C)[C@@H]1O` (stereo not given in full), the MIC was 0.125 µg/mL (≈ 0.237 µM) in experiment [1]; 0.125 µg/mL (≈ 0.237 µM) in the experiment with Staphylococcus aureus [3]; 0.125 µg/mL (≈ 0.237 µM) in the experiment with Staphylococcus aureus [4]; 0.125 µg/mL (≈ 0.237 µM) in [8]; 0.25 µg/mL (≈ 0.474 µM) in the experiment with Staphylococcus aureus [9]; 0.125 µg/mL (≈ 0.237 µM) with Staphylococcus aureus [11]. Further, the Ratio in the experiment on Staphylococcus aureus [2] is 4; in experiment [5], greater than 4; with Staphylococcus aureus [6] it was greater than 4; in [10] it was 2.

With `C=C[C@]1(C)C[C@@H](OC(=O)CSc2nc(N)nc3c2ncn3C(=O)NCc2cccc(OC)c2)[C@@]2(C)C3C(=O)CC[C@@]3(CC[C@H]2C)[C@@H](C)[C@@H]1O` (stereo not given in full), the MIC in [1] stood at 0.0156 µg/mL (≈ 0.0226 µM); in the experiment with Staphylococcus aureus [3], 0.125 µg/mL (≈ 0.181 µM); in the experiment with Staphylococcus aureus [4] it was 0.125 µg/mL (≈ 0.181 µM); in experiment [8], 0.0625 µg/mL (≈ 0.0905 µM); in the experiment with Staphylococcus aureus [9] it was 0.125 µg/mL (≈ 0.181 µM); in the experiment with Staphylococcus aureus [11], 0.0625 µg/mL (≈ 0.0905 µM). Besides, the Ratio in the experiment on Staphylococcus aureus [2] is 4; in experiment [5] it was greater than 4; with Staphylococcus aureus [6], greater than 4; in the experiment with Staphylococcus aureus [7], 4; in [10], 2.

`C=C[C@]1(C)C[C@@H](OC(=O)CSCCN(CC)CC)[C@]2(C)[C@H](C)CC[C@]3(CCC(=O)[C@H]32)[C@@H](C)[C@@H]1O` [TIAMULIN]: the MIC stood at 0.5 µg/mL (≈ 1.01 µM) in experiment [1]; 1 µg/mL (≈ 2.03 µM) in the experiment on Staphylococcus aureus [3]; 2 µg/mL (≈ 4.05 µM) in the experiment on Staphylococcus aureus [4]; 1 µg/mL (≈ 2.03 µM) in experiment [8]; 2 µg/mL (≈ 4.05 µM) in the experiment on Staphylococcus aureus [9]; 1 µg/mL (≈ 2.03 µM) with Staphylococcus aureus [11]. Also, the Ratio is listed as greater than 4 in experiment [5], 4 with Staphylococcus aureus [6] and greater than 4 with Staphylococcus aureus [7]. In addition, the Activity in the experiment on Staphylococcus aureus [13] is 1 10^7CFU/g. The result in the experiment on Staphylococcus aureus [14] and with Staphylococcus aureus [15] was Active. Moreover, the result in the experiment with Staphylococcus aureus [16] was inactive.
